In the library only some 2.6% were active in any assay of this set; here they are far more common.
SENP1 FRET inh: blocks the human SENP1 SUMO protease catalytic domain | inhibition, % at 10 µM | actives 0.21% (n = 360,000) | Q9P0U3 | recombinant SENP1 catalytic domain, CyPet-SUMO1-YPet FRET cleavage;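 active = inhibition at least 30% at 10 µM, raw YFP signal under a set limit, fluorescence ratio 0.5 to 1.5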;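 also: 0% = enzyme with DMSO and 100% = no enzyme wells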
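material = recombinant human SENP1 catalytic domain, His6-tagged | quantity = 20 pM enzyme | reagent = 25 nM SUMO1 FRET substrate | compound dosing = 10 µM single point, 0.5% DMSO | timing = 50 min enzyme reaction, room temperature, light-protected | detection = FRET, CFP and YFP emission | control set = no-enzyme low, enzyme-DMSO high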
SENP8 block-1: SENP8 (human) protease inhibition; Q96LD8; recombinant SENP8, Nedd8 substrate fluorescence; inhibition, % at 20 µM; actives 0.64% (n = 360,000); AID 602440; in the data active = inhibition mostly above about 40%, no sharp cut-off; inactive = mostly below about 27%
Target sequence (Q96LD8 whole entry, looked up): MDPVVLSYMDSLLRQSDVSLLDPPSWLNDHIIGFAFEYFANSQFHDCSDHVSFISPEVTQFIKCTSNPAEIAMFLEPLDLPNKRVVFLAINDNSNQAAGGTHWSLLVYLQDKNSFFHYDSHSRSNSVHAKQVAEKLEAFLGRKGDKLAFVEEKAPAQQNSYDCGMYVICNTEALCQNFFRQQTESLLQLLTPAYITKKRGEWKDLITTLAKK
SENP6 inh: blocks the human protease SENP6. actives 1.8% (n = 330,000). inhibition, % at 10 µM. Recombinant SENP6 catalytic domain, aminoluciferin luminescence. Q9GZR1;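 active = inhibition above about 50% at the single tested dose, limit read from the data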;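 also: plate controls were DMSO wells with enzyme for no effect and DMSO wells lacking enzyme for full effect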
SENP7 inh: SENP7 protease inhibition | Q9BQF6 | recombinant SENP7, Z-RLRGG-aminoluciferin luminescence, 40 min | inhibition, % at 5 µM | actives 1.5% (n = 330,000) | AID 434973;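 active = inhibition above about 50% at the single test dose, limit read from the data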;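 also: plate controls were DMSO with enzyme for no effect and no enzyme buffer wells for full effect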
Target sequence (Q9BQF6 706-1050 limits assumed): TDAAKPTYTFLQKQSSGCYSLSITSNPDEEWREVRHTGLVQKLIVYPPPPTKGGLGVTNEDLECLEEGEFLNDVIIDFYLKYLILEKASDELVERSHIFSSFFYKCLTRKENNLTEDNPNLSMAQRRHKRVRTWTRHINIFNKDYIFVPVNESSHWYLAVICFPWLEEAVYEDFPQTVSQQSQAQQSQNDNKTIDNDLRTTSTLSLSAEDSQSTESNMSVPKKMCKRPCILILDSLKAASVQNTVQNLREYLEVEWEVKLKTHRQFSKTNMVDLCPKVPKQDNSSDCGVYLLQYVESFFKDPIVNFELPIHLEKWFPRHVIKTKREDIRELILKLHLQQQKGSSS
SENP8 block-2: blocks the human protease SENP8. inhibition, % at 10 µM. actives 1.2% (n = 330,000). AID 2540. Q96LD8. purified SENP8, Z-RLRGG-aminoluciferin cleavage, luminescence; in the data active = inhibition above about 50%
Platelet DG rel: platelet dense granule release activity; inhibition, %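 (compounds screened at 7.5 µM in platelet-rich plasma)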; human platelet-rich plasma, SFLLRN dense granule ATP release, luminescence; actives 0.22% (n = 300,000);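 active = mean replicate score, as percent of positive control, at or above 50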
SENP8 inh conf: confirmation of human SENP8 protease inhibitors; shares compounds with SENP8 block-1; purified SENP8, Nedd8-AMC/pro-Nedd8 cleavage fluorescence, 30 min; inhibition, % at 25 µM; actives 15% (n = 1,400); AID 624319; in the data active = inhibition mostly above about 39%, no sharp cut-off; inactive = mostly below about 34%
Numbers without * were called inactive; x = no result given.

SMILES	SENP1 FRET inh	SENP8 block-1	SENP6 inh	SENP7 inh	SENP8 block-2	Platelet DG rel	SENP8 inh conf
Cc1c(C(=O)N2CCCCC2)c(S(=O)(=O)N(C)Cc2ccco2)c(C)n1C	1	13	-3	2	4	-13	x
Cc1cc(C)cc(N=Cc2c(O)c3ccccc3oc2=O)c1	-35	-422	27	-7	5	5	x
CC(=O)NN1C(=O)c2ccc3c4c(ccc(c24)C1=O)C(=O)N(NC(C)=O)C3=O	1	35*	28	20	11	-5	54*
COc1cc(-c2noc(-c3cccc(Cl)c3)n2)cc(OC)c1OC	1	13	-4	2	-2	-4	x
O=C(C[C@@H]1C/C=C\C[C@@H](NC(=O)OCC2c3ccccc3-c3ccccc32)C(=O)OCCNC1=O)N[C@@H](CO)Cc1ccccc1	-2	-6	0	4	11	x	x
CCCOC(=O)c1ccc(NC(=O)Cc2cccs2)cc1	-11	7	-6	1	-4	2	x
COc1ccc2oc(C(=O)OCC(=O)NCCc3ccccc3)c(C)c2c1	-1	-430	-8	3	18	33	x
Nc1nnc(-c2ccc([N+](=O)[O-])o2)s1	4	37*	x	x	x	x	25
COc1ccc(N/C=C/C(=O)c2ccc(C)cc2)c([N+](=O)[O-])c1	13	44*	12	31	12	20	12
N#CC(C#N)=c1ccc2c(c1)NC1(CCCCC1)N=2	-4	42*	15	9	18	23	24*
CCc1ccc2c(c1)c1nc(C)sc1n2CC	4	96*	20	9	9	-1	15
Cc1ccc(S(=O)(=O)N[C@@H](CC(C)C)C(=O)N2CCC(C(=O)N[C@@H](Cc3ccccc3)C(=O)O)CC2)cc1	6	65*	11	-6	3	-1	7
CC1CCCN(c2cc(N(C)CCO)c([N+](=O)[O-])c3nonc23)C1 (centres undefined)	8	49*	-6	1	1	7	1
CCOc1ccc(CN(C)C(=O)c2cccc(S(=O)(=O)Nc3ccccc3OC)c2)cc1OC	0	20	x	x	x	x	x
CCOC(=O)[C@H]1[C@H]2COc3ccc(Cl)cc3[C@@H]2N2C(=O)c3ccc(Cl)cc3NC(=O)[C@@]12C	-1	8	-6	4	9	x	x
C=CCC(C(=O)OC)(C(=O)OC)c1ccc([N+](=O)[O-])cc1[N+](=O)[O-]	2	42*	18	3	0	4	11
CC(=O)c1cccc(NC(=O)COc2ccccc2)c1	-2	4	-30	-8	-4	2	x
Oc1ccccc1-c1n[nH]c(-c2ccccc2O)n1	1	-85	x	x	x	x	x
CCCOC(=O)c1cccc(NC(=O)C(C)(C)C)c1	0	42*	14	4	1	-6	-2
O=C(Nc1ccc(N2CCN(C(=O)c3cccs3)CC2)cc1)c1ccc(F)cc1	6	1	-36	-2	-8	2	x
Nc1nc(NCCOCCO)nc(NC2CCCCC2)c1[N+](=O)[O-]	-2	47*	0	0	-1	-3	-1
COc1ccc(C(C(=O)NCC2CCCO2)N(Cc2ccccc2)C(=O)CNC(=O)c2ccco2)cc1OC (centres undefined)	-2	19	-13	-7	-3	-6	x
O=C(Nc1ccccc1N1CCCC1)c1ccc([N+](=O)[O-])o1	0	40*	22	14	-3	-22	54*
COc1cc(NC(=O)c2ccccn2)cc(OC)c1OC	-1	2	-13	-3	-8	3	x
COc1cc2c(cc1OC)C(=O)N(C)CC2	2	42*	3	5	-1	-4	3
SMILES	SENP1 FRET inh	SENP8 block-1	SENP6 inh	SENP7 inh	SENP8 block-2	Platelet DG rel	SENP8 inh conf
O=C1Cc2ccccc2C(=O)N1Cc1cccc(Cl)c1	-3	103*	x	x	x	4	46*
O=C(O)c1cccc(N2C(=O)c3ccc4c5c(ccc(c35)C2=O)C(=O)N(c2cccc(C(=O)O)c2)C4=O)c1	2	50*	-1	7	1	-4	50*
CCN(CC)c1ccc2cc(-c3nc4ccccc4n3C)c(=O)oc2c1	-33	-319	x	x	x	5	x
CC1=NN(Cc2ccccc2)C(=O)C1	2	43*	9	12	4	6	26
CN1CCN(C(=O)CCN2C(=O)/C(=C/c3cccc(Br)c3)SC2=S)CC1	2	29	-3	6	-5	-1	x
O=C(CSc1ccccc1F)NCC(c1cccs1)N1CCOCC1 (centres undefined)	-1	5	4	-11	-13	x	x
CCCCNC(=O)c1cn(CC)c2ccc(S(=O)(=O)N3CCCCCC3)cc2c1=O	0	4	-6	6	-5	15	x
COc1ccc(-c2cnc(C(O)c3ccc(C(C)(C)C)cc3)[nH]2)cc1 (centres undefined)	-11	-12	x	x	x	x	x
O=C1CCC2(CC1)NC(=O)N(c1ccccc1)N2	1	37*	3	10	5	-3	-7
COc1cccc(C=Nc2cc(C(C)C)c(O)cc2C)c1O	9	70*	x	x	x	x	23
COC(=O)C(C)Oc1ccc2cc(-c3ccccc3)c(=O)oc2c1 (centres undefined)	-15	-341	5	-2	-15	10	x
ClCC(CNCc1ccccc1)c1ccccc1 (centres undefined)	0	12	x	x	x	x	x
Cc1cc(=O)[nH]c(N/N=C/c2ccccc2Cl)n1	-1	-26	-14	4	-6	0	x
O=C(O/N=C\c1ccc(N2CCCCC2)c([N+](=O)[O-])c1)c1ccc(Cl)cc1Cl	2	49*	-12	-12	-19	14	5
C=CCN1C=C2C(=O)C(C)(OC(=O)c3cccs3)C(=O)C=C2C=C1CCCC(=O)OC (centres undefined)	-25	20	5	5	-1	1	x
Cc1ccc(S(=O)(=O)N2CCCCC2CCNC(=O)C(=O)NCC2CCCO2)cc1 (centres undefined)	1	18	-16	-2	6	-2	x
CS(=O)(=O)NCc1csc(-c2ccccc2)n1	1	44*	15	3	-2	6	-5
CCN(CC)S(=O)(=O)c1cc([N+](=O)[O-])ccc1NNC(=O)Nc1ccccc1OC	1	51*	-3	2	-1	-2	25

Bioassay records: PubChem BioAssay, several laboratories
